The source of these data is ChEMBL document CHEMBL4414600, “Discovery of a Furanopyrimidine-Based Epidermal Growth Factor Receptor Inhibitor (DBPR112) as a Clinical Candidate for the Treatment of Non-Small Cell Lung Cancer” (J Med Chem, 2019).

Activity calls are given as the source filed them. The rule behind the calls is not given here.

Series [1] addresses STE20-like serine/threonine-protein kinase (Homo sapiens) (UniProt Q9H2G2). Kind of series: Binding affinity to wild-type human partial length SLK (S14 to A307 residues) expressed in bacterial expression system assessed as residual binding level at 10000 nM by Kinomescan method relative to control. In outline:
(§1)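 KINOMEScan competition binding panel run at 10,000 nM compound, with results expressed as percent of control binding. S(10) is the fraction of non-mutant kinases below 10% of control, out of 395 tested.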

For series [2], the system named is NCI-H1975. Put plainly: Antitumor activity against human NCI-H1975 cells xenografted in nude BALB/c mouse assessed as inhibition of tumor growth at 50 mg/kg, po QD for 15 days relative to control. The series is classed as functional. In outline: (§2)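 H1975 cells were grown in RPMI1640 with 10% heat-inactivated FBS at 37 °C, 5% CO2, and passaged by trypsin-EDTA. 5x10^6 cells in 0.1 ml PBS were injected subcutaneously at the right flank of BALB/c nude mice. Oral QD dosing for 15 days began at a mean tumor size of 147 mm³, n = 5 per group.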
(Xenograft models place foreign cells or tissue in a host animal.)

The test system of series [3] is NCI-H1975. As to conditions: Homo sapiens, at 312.5 to 20000 nM.
Series [4] in a line: Toxicity in nude BALB/c mouse xenografted with human NCI-H1975 cells assessed as drug tolerability at 50 mg/kg, po QD for 15 days relative to control. The series is classed as organism-based. As to conditions: in vivo, 360 h. In outline:
as §2

Series [5] in a line: Toxicity in nude BALB/c mouse xenografted with human NCI-H1975 cells assessed as induction of body weight loss at 50 mg/kg, po QD for 15 days relative to control. The class given is organism-based. Conditions: in vivo, 360 h. An outline of the steps: as §2
Series [6] is described as follows: Tmax in rat at 23.6 mg/kg, po. The series is classed as ADME, organism-based. Conditions: in vivo. An outline of the steps: (§3)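 Rat pharmacokinetics: single IV injection at 5 mg/kg or oral dosing at 20 mg/kg (23.6 mg/kg oral for one compound). Plasma parameters t1/2, CL, Vss, AUC(0-inf), Cmax, Tmax and oral bioavailability F were derived from the concentration–time profiles.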

In series [7] the target is Tyrosine-protein kinase Blk (Homo sapiens) (UniProt P51451). Kind of series: Binding affinity to wild-type human partial length BLK (G211 to L503 residues) expressed in bacterial expression system assessed as residual binding level at 10000 nM by Kinomescan method relative to control. In outline: as §1
Sequence of Tyrosine-protein kinase Blk (Homo sapiens) (P51451 2-505 limits assumed): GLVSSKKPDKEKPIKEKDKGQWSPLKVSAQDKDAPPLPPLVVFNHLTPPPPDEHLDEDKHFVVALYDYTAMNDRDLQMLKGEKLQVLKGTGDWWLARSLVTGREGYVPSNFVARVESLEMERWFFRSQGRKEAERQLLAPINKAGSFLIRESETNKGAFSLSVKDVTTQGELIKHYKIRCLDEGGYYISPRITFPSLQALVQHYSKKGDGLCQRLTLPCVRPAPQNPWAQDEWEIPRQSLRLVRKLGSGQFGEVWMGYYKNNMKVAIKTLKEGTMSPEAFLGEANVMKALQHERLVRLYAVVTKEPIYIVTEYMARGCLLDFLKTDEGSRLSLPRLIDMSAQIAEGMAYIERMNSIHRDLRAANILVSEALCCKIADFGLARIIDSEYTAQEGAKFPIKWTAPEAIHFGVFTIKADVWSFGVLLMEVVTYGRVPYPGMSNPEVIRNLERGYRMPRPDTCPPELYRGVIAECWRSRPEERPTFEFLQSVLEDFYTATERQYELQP
Series [8] in a line: Toxicity in ICR mouse at 100 mg/kg, po QD for 2 weeks. The class given is organism-based. Conditions: in vivo, 336 h.
Series [9] can be described thus: Toxicity in athymic NU-Fox1nu nude mouse xenografted with human HCC827 cells assessed as induction of adverse effects at 20 to 50 mg/kg, po dosed via gavage for 5 days/week for 2 consecutive weeks. The class given is organism-based. As to conditions: in vivo, 120 h. An outline of the steps: (§4)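 Male athymic NU-Fox1nu nude mice, 6–8 weeks old, were inoculated subcutaneously at the left flank with 5x10^6 HCC827 (exon 19 Del E746_A750) cells. Oral gavage began at a mean tumor size of about 500 mm³, in 1% methylcellulose/0.5% Tween 80/98.5% water, once daily on days 1-5 and 8-12. Tumor volume (V = 0.5 a × b², caliper) and body weight were tracked.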

Series [10] concerns the target Receptor tyrosine-protein kinase erbB-2 (Homo sapiens) (UniProt P04626). Put plainly: Binding affinity to wild-type human partial length ERBB2 (K646 to V1225 residues) expressed in mammalian expression system assessed as residual binding level at 10000 nM by Kinomescan method relative to control. In outline:
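KINOMEscan competition-binding profiling at a single concentration of 10,000 nM across a panel that included 395 non-mutant kinases. Binding is read out as percent of control. Kinases with less than 10% of control were counted as hits for the S(10) selectivity score, which is the number of non-mutant hits divided by the number of non-mutant kinases tested.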

Another series has as its system HCC827. Put plainly: Antitumor activity against human HCC827 cells xenografted in athymic NU-Fox1nu nude mouse assessed as inhibition of tumor growth at 20 to 50 mg/kg, po dosed via gavage for 5 days/week for 2 consecutive weeks. The series is classed as functional, organism-based. In outline:
as §4

The nature of series [11]: Oral bioavailability in rat at 23.6 mg/kg. The series is classed as ADME, organism-based. As to conditions: in vivo. In outline: as §3
Series [12] is described as follows: Toxicity in athymic NU-Fox1nu nude mouse xenografted with human HCC827 cells assessed as effect on body weight at 20 to 50 mg/kg, po dosed via gavage for 5 days/week for 2 consecutive weeks. The class given is organism-based. Conditions: in vivo, 120 h. In outline: as §4
The target in series [13] is T1, Tyrosine-protein kinase Tec (Homo sapiens) (UniProt P42680).
T1 sequence (whole entry): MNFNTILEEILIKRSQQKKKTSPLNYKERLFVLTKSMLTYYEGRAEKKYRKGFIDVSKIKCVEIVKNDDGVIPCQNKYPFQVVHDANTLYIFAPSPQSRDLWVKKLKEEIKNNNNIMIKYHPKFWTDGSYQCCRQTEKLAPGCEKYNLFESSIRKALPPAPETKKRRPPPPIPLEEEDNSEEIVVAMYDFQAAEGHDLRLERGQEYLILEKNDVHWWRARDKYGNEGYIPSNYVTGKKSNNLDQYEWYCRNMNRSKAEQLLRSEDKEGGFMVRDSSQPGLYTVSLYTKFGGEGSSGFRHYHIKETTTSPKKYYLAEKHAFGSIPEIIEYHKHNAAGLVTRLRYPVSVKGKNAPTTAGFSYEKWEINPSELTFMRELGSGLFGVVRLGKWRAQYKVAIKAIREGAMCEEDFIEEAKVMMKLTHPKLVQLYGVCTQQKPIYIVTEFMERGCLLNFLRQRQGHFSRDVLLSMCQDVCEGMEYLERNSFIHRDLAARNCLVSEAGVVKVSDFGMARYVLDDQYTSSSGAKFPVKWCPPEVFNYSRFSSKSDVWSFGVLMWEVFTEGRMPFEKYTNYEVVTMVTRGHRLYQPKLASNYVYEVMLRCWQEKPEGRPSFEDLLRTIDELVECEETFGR
Put plainly: Binding affinity to wild-type human partial length TEC (L341 to D620 residues) expressed in bacterial expression system assessed as residual binding level at 10000 nM by Kinomescan method relative to control. An outline of the steps: as §1

What is called Tmax is the time at which the peak concentration occurs. The term bioavailability denotes dose-corrected exposure relative to a reference, in per cent. A low value points to poor availability.

Sequence of Receptor tyrosine-protein kinase erbB-2 (Homo sapiens) (P04626 whole entry, the tested form may be a part): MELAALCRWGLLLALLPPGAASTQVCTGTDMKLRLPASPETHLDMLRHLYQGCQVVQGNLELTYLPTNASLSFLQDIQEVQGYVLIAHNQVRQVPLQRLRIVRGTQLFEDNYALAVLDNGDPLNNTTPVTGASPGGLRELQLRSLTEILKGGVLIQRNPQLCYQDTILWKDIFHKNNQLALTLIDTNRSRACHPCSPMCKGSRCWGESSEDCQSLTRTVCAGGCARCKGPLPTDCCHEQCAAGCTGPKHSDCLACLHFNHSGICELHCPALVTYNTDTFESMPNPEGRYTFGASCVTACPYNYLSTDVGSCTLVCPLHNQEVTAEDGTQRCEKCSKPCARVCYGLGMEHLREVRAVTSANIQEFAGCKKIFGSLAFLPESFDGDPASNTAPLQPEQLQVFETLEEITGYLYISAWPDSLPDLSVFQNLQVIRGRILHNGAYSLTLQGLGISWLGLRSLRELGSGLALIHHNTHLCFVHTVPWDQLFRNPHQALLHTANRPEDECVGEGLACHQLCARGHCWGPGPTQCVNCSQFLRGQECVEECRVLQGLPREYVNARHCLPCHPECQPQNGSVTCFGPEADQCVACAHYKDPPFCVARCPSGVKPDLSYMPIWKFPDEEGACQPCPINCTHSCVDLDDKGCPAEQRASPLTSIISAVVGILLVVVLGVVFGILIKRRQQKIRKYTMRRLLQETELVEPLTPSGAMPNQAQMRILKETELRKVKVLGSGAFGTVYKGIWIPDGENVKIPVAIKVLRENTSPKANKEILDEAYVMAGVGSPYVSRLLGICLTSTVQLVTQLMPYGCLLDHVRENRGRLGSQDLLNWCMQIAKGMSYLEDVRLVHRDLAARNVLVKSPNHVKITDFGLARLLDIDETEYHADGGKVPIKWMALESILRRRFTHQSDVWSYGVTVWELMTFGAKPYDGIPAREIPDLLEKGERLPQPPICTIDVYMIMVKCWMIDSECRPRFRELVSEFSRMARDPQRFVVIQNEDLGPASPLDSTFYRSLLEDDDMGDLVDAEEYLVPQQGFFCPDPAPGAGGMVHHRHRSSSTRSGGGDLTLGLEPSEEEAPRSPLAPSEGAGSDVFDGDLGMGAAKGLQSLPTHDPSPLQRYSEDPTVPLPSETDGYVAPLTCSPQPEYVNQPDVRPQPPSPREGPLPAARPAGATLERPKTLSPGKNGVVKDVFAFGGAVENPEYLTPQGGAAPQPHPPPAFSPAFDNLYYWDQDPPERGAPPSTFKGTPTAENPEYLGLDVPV
Sequence of STE20-like serine/threonine-protein kinase (Homo sapiens) (Q9H2G2 whole entry, looked up, the tested form may be a part): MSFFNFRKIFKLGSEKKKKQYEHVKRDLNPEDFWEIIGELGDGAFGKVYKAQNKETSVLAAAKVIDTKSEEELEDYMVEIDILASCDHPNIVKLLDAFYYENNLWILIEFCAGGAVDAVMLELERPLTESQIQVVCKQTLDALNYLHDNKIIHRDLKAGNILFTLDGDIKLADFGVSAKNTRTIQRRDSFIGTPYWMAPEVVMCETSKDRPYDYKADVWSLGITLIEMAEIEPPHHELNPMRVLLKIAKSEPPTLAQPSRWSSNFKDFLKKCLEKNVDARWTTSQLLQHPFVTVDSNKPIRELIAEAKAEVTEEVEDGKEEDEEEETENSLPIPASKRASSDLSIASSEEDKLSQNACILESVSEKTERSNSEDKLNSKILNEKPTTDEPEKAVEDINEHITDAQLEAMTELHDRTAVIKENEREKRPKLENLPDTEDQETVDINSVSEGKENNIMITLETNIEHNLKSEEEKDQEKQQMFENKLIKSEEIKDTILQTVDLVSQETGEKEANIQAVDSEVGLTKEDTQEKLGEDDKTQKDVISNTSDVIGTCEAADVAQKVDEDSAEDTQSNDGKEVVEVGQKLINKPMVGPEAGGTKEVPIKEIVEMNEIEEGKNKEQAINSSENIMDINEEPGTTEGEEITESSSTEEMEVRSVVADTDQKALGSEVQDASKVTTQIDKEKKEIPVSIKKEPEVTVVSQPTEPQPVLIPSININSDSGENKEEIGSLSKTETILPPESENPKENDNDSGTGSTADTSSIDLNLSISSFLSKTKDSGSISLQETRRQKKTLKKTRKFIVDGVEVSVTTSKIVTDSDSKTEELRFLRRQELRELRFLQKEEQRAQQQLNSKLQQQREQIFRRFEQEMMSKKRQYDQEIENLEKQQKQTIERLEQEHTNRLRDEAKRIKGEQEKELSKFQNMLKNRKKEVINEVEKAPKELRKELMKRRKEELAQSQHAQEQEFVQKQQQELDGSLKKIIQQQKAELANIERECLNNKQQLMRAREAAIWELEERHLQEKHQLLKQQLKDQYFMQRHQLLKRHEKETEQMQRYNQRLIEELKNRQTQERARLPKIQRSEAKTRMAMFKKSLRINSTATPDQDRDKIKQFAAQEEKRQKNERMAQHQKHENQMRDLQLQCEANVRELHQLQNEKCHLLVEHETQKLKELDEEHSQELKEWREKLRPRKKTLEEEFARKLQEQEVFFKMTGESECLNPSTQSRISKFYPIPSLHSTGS

With `CN(C)C/C=C/C(=O)Nc1cccc(-c2c(-c3ccccc3)oc3ncnc(N[C@H](CO)c4ccccc4)c23)c1`, the Activity in series [1] was under 10%; in series [4], “Non-Toxic”; in [5] it was “Non-Toxic”; in series [7] it was 0.25%; in [8], “Toxic”; in series [9], “Non-Toxic”. For the same compound, the Activity in series [10] is 0%; in series [12] it was “Non-Toxic”; in series [13], 5.6%. In addition, in the series on NCI-H1975 [2], the TGI is listed as 34%. Also, in the series with NCI-H1975 [3], the inhibition entry is “Dose-dependent effect”. Further, in [6], the Tmax was 3.3 h. In addition, the TGI result with HCC827 was “Active”. The compound also returned a bioavailability in [11] of 41.5%.
